Results as given in ChEMBL document CHEMBL5316289, “Structure-Based Rational Design of Small α-Helical Peptides with Broad-Spectrum Activity against Multidrug-Resistant Pathogens” (J Med Chem, 2023).
Where “and” joins values, the source holds several entries; their conditions need not be identical. Identical values can stand only once. Calls of active or inactive are those of the source. No cut-off for these calls is given here. Where a SMILES comes first, the peptide text is derived from it. Bridges are numbered along the chain shown (N, C = ends). [ ]: non-standard residue; d: D form. The star is where a group is joined. X1 = CC[C@H](C)CCCCC(=O)*; dDab = NCC[C@@H](N)C(=O)O; Dab = NCC[C@H](N)C(=O)O

Tests used:
[1] = tested on: Staphylococcus aureus; assay: Antibacterial activity against methicillin resistant Staphylococcus aureus ATCC BAA 1556 assessed as inhibition of bacterial growth incubated for 24 hrs by CLSI based broth microdilution method; assay type: functional
[2] = tested on: Klebsiella pneumoniae; assay: Antibacterial activity against Klebsiella pneumoniae ATCC BAA 1705 assessed as inhibition of bacterial growth incubated for 24 hrs by CLSI based broth microdilution method; assay type: functional
[3] = tested on: Escherichia coli; assay: Antibacterial activity against Escherichia coli ATCC 25922 assessed as inhibition of bacterial growth incubated for 24 hrs by CLSI based broth microdilution method; assay type: functional
[4] = tested on: Pseudomonas aeruginosa; assay: Antibacterial activity against Pseudomonas aeruginosa […] assessed as inhibition of bacterial growth incubated for 24 hrs by CLSI based broth microdilution method; assay type: functional
[5] = tested on: Staphylococcus aureus; assay: Antibacterial activity against Staphylococcus aureus ATCC 29213 assessed as inhibition of bacterial growth incubated for 24 hrs by CLSI based broth microdilution method; assay type: functional
[6] = tested on: Escherichia coli; assay: Antibacterial activity against Escherichia coli ATCC 25922 assessed as fold increase in MIC incubated for 24 hrs in presence of Na+ ions by CLSI based broth microdilution method; assay type: functional
In short: (§1)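 E. coli MICs by CLSI broth microdilution in cation-adjusted Mueller Hinton broth. […] Inoculum was 10^6 CFU/mL with 2-fold serial peptide dilutions, incubated 24 h at 37 °C. MIC is the lowest concentration inhibiting growth. Three independent assays, each in triplicate.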

[7] = tested on: Escherichia coli; assay: Antibacterial activity against Escherichia coli ATCC 25922 assessed as fold increase in MIC incubated for 24 hrs in presence of Mg2+ ions by CLSI based broth microdilution method; assay type: functional; in short: as §1
[8] = tested on: Escherichia coli; assay: Antibacterial activity against Escherichia coli ATCC 25922 assessed as fold increase in MIC incubated for 24 hrs in presence of K+ ions by CLSI based broth microdilution method; assay type: functional; in short: as §1
[9] = tested on: Staphylococcus aureus; assay: Antibacterial activity against methicillin resistant Staphylococcus aureus ATCC BAA 1556 assessed as fold increase in MIC incubated for 24 hrs in presence of NH4+ ions by CLSI based broth microdilution method; assay type: functional
In short: (§2)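 CLSI broth microdilution. Overnight cultures diluted in cation-adjusted Mueller Hinton broth to 10^6 CFU/mL, mixed 1:1 with 2-fold serial peptide dilutions, 24 h at 37 °C. […] MIC is the lowest concentration inhibiting growth. Three independent assays in triplicate.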

[10] = tested on: Staphylococcus aureus; assay: Antibacterial activity against methicillin resistant Staphylococcus aureus ATCC BAA 1556 assessed as fold increase in MIC incubated for 24 hrs in presence of Na+ ions by CLSI based broth microdilution method; assay type: functional; in short: as §2
[11] = tested on: Staphylococcus aureus; assay: Antibacterial activity against methicillin resistant Staphylococcus aureus ATCC BAA 1556 assessed as fold increase in MIC incubated for 24 hrs in presence of Ca2+ ions by CLSI based broth microdilution method; assay type: functional; in short: as §2
[12] = tested on: Staphylococcus aureus; assay: Antibacterial activity against methicillin resistant Staphylococcus aureus ATCC BAA 1556 assessed as fold increase in MIC incubated for 24 hrs in presence of K+ ions by CLSI based broth microdilution method; assay type: functional; in short: as §2
[13] = tested on: Staphylococcus aureus; assay: Antibacterial activity against methicillin resistant Staphylococcus aureus ATCC BAA 1556 assessed as fold increase in MIC incubated for 24 hrs in presence of Mg2+ ions by CLSI based broth microdilution method; assay type: functional; in short: as §2
[14] = tested on: Escherichia coli; assay: Antibacterial activity against Escherichia coli ATCC 25922 assessed as fold increase in MIC incubated for 24 hrs in presence of Ca2+ ions by CLSI based broth microdilution method; assay type: functional; in short: as §1
[15] = tested on: Escherichia coli; assay: Antibacterial activity against Escherichia coli ATCC 25922 assessed as fold increase in MIC incubated for 24 hrs in presence of NH4+ ions by CLSI based broth microdilution method; assay type: functional; in short: as §1
[16] = tested on: Erythrocyte; assay: Hemolytic activity in human RBC incubated for 2 hrs by spectrophotometrical analysis; assay type: toxicity, cell-based
In short: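 Human erythrocytes (4% suspension in PBS) mixed 1:1 with 2-fold serial peptide dilutions, 2 h at 37 °C without agitation. After centrifugation, supernatant hemoglobin read at 567 nm. 0% hemolysis set by PBS, 100% by 1% Triton X-100. HC50 is the concentration giving 50% hemolysis.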

[17] = tested on: Cell membrane; assay: Disruption of cell membrane in methicillin resistant Staphylococcus aureus ATCC BAA 1556 assessed as increase in PI fluorescence intensity at 4 times of MIC measured after 1 hrs by PI staining based flow cytometric analysis
In short: (§3)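 Mid-log cells grown in Mueller Hinton broth, washed in 10 mM Tris pH 7.4, 10^7 CFU/mL, treated at MIC and 4× MIC for 1 h. Pelleted, washed, PI-stained for 15 min at 37 °C in the dark, then counted by flow cytometry for % PI-positive cells. PBS-treated cells as negative control, 10% Triton X-100 as positive control. Run in triplicate; two-tailed unpaired t-test.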

[18] = tested on: Cell membrane; assay: Disruption of cell membrane in methicillin resistant Staphylococcus aureus ATCC BAA 1556 assessed as increase in PI fluorescence intensity at MIC measured after 1 hrs by PI staining based flow cytometric analysis; assay type: subcellular; in short: as §3
[19] = tested on: Cell membrane; assay: Disruption of cell membrane in Escherichia coli ATCC BAA-2452 assessed as increase in PI fluorescence intensity at 4 times of MIC measured after 1 hrs by PI staining based flow cytometric analysis; assay type: subcellular
In short: (§4)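 Mid-log E. coli ATCC BAA-2452 grown in Mueller Hinton broth, washed thrice and resuspended at 10^7 CFU/mL in 10 mM Tris pH 7.4. […] Controls: PBS (negative) and 10% Triton X-100 (positive). Triplicate; two-tailed unpaired t-test.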

[20] = tested on: Cell membrane; assay: Disruption of cell membrane in Escherichia coli ATCC BAA-2452 assessed as increase in PI fluorescence intensity at MIC measured after 1 hrs by PI staining based flow cytometric analysis; assay type: subcellular; in short: as §4

Row | Molecule | MIC [1] | MIC ([2]; read-out: MIC) [µg/mL] | MIC [3] | MIC [4] [µg/mL] | MIC [5] | further results
1 | H-RWWRRWAR-NH2 | > 100 µg/mL and > 78.7 µM | > 100 | > 100 µg/mL and > 78.7 µM | > 100 | > 100 µg/mL and > 78.7 µM | 
2 | H-RWWRRAWRA-NH2 | > 100 µg/mL and > 74.5 µM | > 100 | > 100 µg/mL and > 74.5 µM | > 100 | > 100 µg/mL and > 74.5 µM | 
3 | H-RWIRRWIRWWR-NH2 |  | 100 | 100 µg/mL |  |  | MIC [2]: 56.5 µM
4 | H-RWIRRWIRWWRR-NH2 |  | 12.5 |  |  |  | fold change (FC) [6]: 2; fold change (FC) [7]: 2; fold change (FC) [8]: 2; fold change (FC) [9]: 2; fold change (FC) [10]: 2; fold change (FC) [11]: 2; fold change (FC) [12]: 2; fold change (FC) [13]: 2; fold change (FC) [14]: 2; fold change (FC) [15]: 2
5 | H-RWARRWARWWRR-NH2 |  | > 100 | > 100 µg/mL and > 54.3 µM | 100 |  | 
6 | H-AWWRRAWRR-NH2 | > 100 µg/mL and > 74.5 µM | > 100 | > 100 µg/mL and > 74.5 µM | > 100 | > 100 µg/mL and > 74.5 µM | 
7 | Ac-RWARRWARWWRR-NH2 |  | > 100 | 100 µg/mL | 100 |  | HC50 [16]: 110 ug ml-1 and 58.4 µM
8 | H-ARRWWRRW-NH2 | 100 µg/mL and > 78.7 µM | > 100 | > 100 µg/mL and > 78.7 µM | > 100 | 100 µg/mL | 
9 | H-RWARRAWRAW-NH2 | > 100 µg/mL and > 70.7 µM | > 100 | > 100 µg/mL and > 70.7 µM | > 100 | > 100 µg/mL and > 70.7 µM | 
10 | H-KWIKKWIKWWKK-NH2 |  |  |  |  |  | fold change (FC) [6]: 2; fold change (FC) [7]: 2; fold change (FC) [8]: 2; fold change (FC) [9]: 2; fold change (FC) [10]: 2; fold change (FC) [11]: 2; fold change (FC) [12]: 2; fold change (FC) [13]: 2; fold change (FC) [14]: 2; fold change (FC) [15]: 2
11 | H-RWWRRAWR-NH2 | > 100 µg/mL and > 78.7 µM | > 100 | > 100 µg/mL and > 78.7 µM | > 100 | > 100 µg/mL and > 78.7 µM | 
12 | H-RAWRRWARAW-NH2 | > 100 µg/mL and > 70.7 µM | > 100 | > 100 µg/mL and > 70.7 µM | > 100 | > 100 µg/mL and > 70.7 µM | 
13 | H-RWWRRAWAR-NH2 | > 100 µg/mL and > 74.5 µM | > 100 | > 100 µg/mL and > 74.5 µM | > 100 | > 100 µg/mL and > 74.5 µM | 
14 | H-AAWRRWWRRA-NH2 | > 100 µg/mL and > 70.7 µM | > 100 | > 100 µg/mL and > 70.7 µM | > 100 | > 100 µg/mL and > 70.7 µM | 
15 | H-RRWRRWW-NH2 | 100 µg/mL | > 100 | > 100 µg/mL and > 83.3 µM | > 100 | 100 µg/mL | 
16 | H-RAWRRWWRA-NH2 | > 100 µg/mL and > 74.5 µM | > 100 | > 100 µg/mL and > 74.5 µM | > 100 | > 100 µg/mL and > 74.5 µM | 
17 | CC[C@H](C)CCCCC(=O)N[C@@H](CCN)C(=O)N[C@H](C(=O)N[C@@H](CCN)C(=O)N[C@H]1CCNC(=O)[C@H]([C@@H](C)O)NC(=O)[C@H](CCN)NC(=O)[C@H](CCN)NC(=O)[C@H](CC(C)C)NC(=O)[C@@H](Cc2ccccc2)NC(=O)[C@@H](CCN)NC1=O)[C@@H](C)O (X1-[Dab]T[Dab][Dab][dDab][dF]L[Dab][Dab]T; lactam 4-C) |  |  |  |  |  | Activity [17]: inactive; Activity [18]: inactive; Activity [19]: inactive; Activity [20]: inactive
18 | Ac-KWAKKWAKWWKK-NH2 | 100 µg/mL | 100 | 100 µg/mL | 100 |  | 
